Publication PMC6694902 (Journal of Taibah University Medical Sciences, 2017)
≈ marks a conversion by molar mass, not a printed value. Where “and” joins values, the source holds several entries; their conditions need not be identical. Equal entries are not always repeated.

Tests used:
[1] = test system: Klebsiella pneumoniae (MTCC 109); conditions: reported earlier by the authors ref 6; cited from earlier work
Escherichia coli (res) [2] = experiment: Agar well diffusion, zone of inhibition; type: cell-based; conditions: mean ± S.D., n = 6; resistant to norfloxacin, ofloxacin, ampicillin, cefixime, nitrofurantoin
How it was run: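 Clinical isolate from a faecal sample (Bhubaneswar hospital). Nutrient agar plates were seeded with a 1.5 × 10^6 CFU/mL suspension matched to McFarland 0.5. Test compound was loaded into the agar wells from a DMF stock (1 mg/mL). Plates were incubated at 37 °C for 18–24 h and the inhibition zone was read. Amoxicillin and ampicillin were the reference antibiotics.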

[3] = test system: Klebsiella pneumoniae (MTCC 109); experiment: Agar well diffusion, zone of inhibition; type: cell-based; conditions: mean ± S.D., n = 6
How it was run: (§1)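 Agar well diffusion on nutrient agar. K. pneumoniae MTCC 109 came from IMTECH; S. aureus (res) was an Utkal University isolate. Plates were seeded with 1.5 × 10^6 CFU/mL suspensions (McFarland 0.5). Test compounds were dissolved in DMF (1 mg/mL stock) and placed in wells, with amoxicillin and ampicillin as references. Plates were kept at 37 °C for 18–24 h, then zones were read.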

[4] = test system: Staphylococcus aureus (res); experiment: Agar well diffusion, zone of inhibition; type: cell-based; conditions: mean ± S.D., n = 6; resistant to norfloxacin, ofloxacin, ampicillin, cefotaxime
How it was run: as §1

[5] = test system: Candida albicans (MTCC 3017); experiment: Agar well diffusion, zone of inhibition; type: cell-based; conditions: mean ± S.D., n = 6
How it was run: (§2)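 Agar well diffusion on Sabouraud dextrose agar. C. albicans MTCC 3017 came from IMTECH; C. neoformans was an Utkal University strain. Plates were seeded with 1.5 × 10^6 CFU/mL suspensions (McFarland 0.5). Test compounds were dissolved in DMF (1 mg/mL stock) and loaded into wells, with fluconazole as reference. Incubation was 37 °C for 18–24 h, and zones were measured.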

Cryptococcus neoformans [6] = experiment: Agar well diffusion, zone of inhibition; type: cell-based; conditions: mean ± S.D., n = 6
How it was run: as §2

Escherichia coli (res) [7] = experiment: Minimum inhibitory concentration; type: cell-based
How it was run: (§3)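 MIC was determined in nutrient agar wells seeded with bacteria (McFarland 0.5, 1.5 × 10^6 CFU/mL). E. coli (res) and S. aureus (res) were clinical isolates; K. pneumoniae was MTCC 109. DMF stocks at 1 mg/mL were diluted two-fold to five levels (31.25–500 µg/mL) in wells, with amoxicillin and ampicillin as references. Plates were incubated at 37 °C for 18–24 h.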

[8] = test system: Klebsiella pneumoniae (MTCC 109); experiment: Minimum inhibitory concentration; type: cell-based
How it was run: as §3

[9] = test system: Staphylococcus aureus (res); experiment: Minimum inhibitory concentration; type: cell-based
How it was run: as §3

[10] = test system: Candida albicans (MTCC 3017); experiment: Minimum inhibitory concentration; type: cell-based
How it was run: (§4)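 MIC was determined in agar wells on Sabouraud dextrose agar seeded with the fungal strain (McFarland 0.5, 1.5 × 10^6 CFU/mL). DMF stocks at 1 mg/mL were diluted two-fold to five levels (31.25–500 µg/mL) and loaded into wells, with fluconazole as reference. After 18–24 h at 37 °C, the lowest inhibitory concentration was taken as the MIC.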

Cryptococcus neoformans [11] = experiment: Minimum inhibitory concentration; type: cell-based
How it was run: as §4

[12] = DPPH radical scavenging assay; type: biochemical; conditions: mean ± S.D., n = 3; for IC50 (DPPH radical scavenging): graphically determined
How it was run: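 DPPH scavenging, a modified method, was read as absorbance at 517 nm for test compounds at several concentrations. BHT served as standard, and DPPH in methanol served as control. Percent inhibition was calculated from control and sample absorbances, and IC50 was obtained graphically. Data were analysed by one-way ANOVA with Dunnett's post hoc test.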

[13] = 31.25–500 µg/mL tested, 37 °C, 18–24 h

SMILES | zone of inhibition, E. coli (res) (Escherichia coli (res) [2]) | zone of inhibition, K. pneumoniae [3] | zone of inhibition, S. aureus (res) [4] | zone of inhibition, C. albicans [5] [mm] | zone of inhibition, C. neoformans (Cryptococcus neoformans [6]) [mm] | % Inhibition (DPPH) ([12]; Conc. 10 μg/mL) [%] | % Inhibition (DPPH) ([12]; Conc. 30 μg/mL) [%] | % Inhibition (DPPH) ([12]; Conc. 50 μg/mL) [%] | % Inhibition (DPPH) ([12]; Conc. 70 μg/mL) [%] | IC50 (DPPH radical scavenging) [12] [µg/mL] | other results
COc1ccc(/N=C/c2cc(/N=N/c3cccc([N+](=O)[O-])c3)ccc2[O][Co][O]c2ccc(/N=N/c3cccc([N+](=O)[O-])c3)cc2/C=N/c2ccc(OC)cc2)cc1 [5a(Co Lig2), bis[2-{(E)-(4-methoxyphenylimino)methyl}-4-{(E)-(3-nitrophenyl)diazenylphenoxy}cobalt]] | – | – | – | – | – | – | – | – | – | – | antibacterial activity against K. pneumoniae [1]: significant antibacterial activity
Cc1cc(N=Nc2ccc([O][Co][O]c3ccc(N=Nc4ccc(Br)c(C)c4)cc3C=Nc3nc(-c4ccc(Cl)cc4)cs3)c(C=Nc3nc(-c4ccc(Cl)cc4)cs3)c2)ccc1Br [Compound 6d, Bis[4-{(4-bromo-3-methylphenyl)diazenyl}-2-{(4-(4-chlorophenyl)thiazol-2-ylimino)methyl}phenoxy]cobalt] | 15.5 ± 3.21 mm and 15.5 ± 3.21^∗ mm | 16.17 ± 2.99 mm and 16.17 ± 2.99^∗ mm | 16.83 ± 2.71 mm and 16.83 ± 2.71^∗ mm | 12.67 ± 2.34 | 12.17 ± 2.71 | 36.53 ± 0.02 | 43.03 ± 0.04 | 61.97 ± 0.08 | 73.78 ± 0.07 | 38 ± 1.4 | Minimum inhibitory concentration (MIC), E. coli (res) (Escherichia coli (res) [7]; [13]): 31.25 µg/mL; Minimum inhibitory concentration (MIC), K. pneumoniae [8, 13]: 31.25 µg/mL; Minimum inhibitory concentration (MIC), S. aureus (res) [9, 13]: 31.25 µg/mL; Minimum inhibitory concentration (MIC), C. albicans [10, 13]: 250 µg/mL; Minimum inhibitory concentration (MIC), C. neoformans (Cryptococcus neoformans [11]; [13]): 250 µg/mL
Cc1cc(N=Nc2ccc(O)c(C=O)c2)ccc1Br [Compound 4e, 5-[(4-Bromo-3-methylphenyl)diazenyl]-2-hydroxybenzaldehyde] | 15.83 ± 1.47^∗ mm | 15.17 ± 2.14 mm | 16.17 ± 2.04^∗ mm | 10.17 ± 1.84 | 12.5 ± 1.52 | 17.96 ± 0.03 | 29.54 ± 0.05 | 33.64 ± 0.09 | 56.39 ± 0.08 | 72 ± 1.4 (≈ 226 µM) | MIC (Escherichia coli (res) [7]; Escherichia coli, read-out: Minimum inhibitory concentration (MIC), E. coli (res), 31.25–500 µg/mL tested, 37 °C, 18–24 h): 31.2 µg/mL (≈ 97.9 µM); MIC ([8]; Klebsiella pneumoniae, MTCC109, read-out: Minimum inhibitory concentration (MIC), K. pneumoniae, 31.25–500 µg/mL tested, 37 °C, 18–24 h): 31.2 µg/mL (≈ 97.9 µM); MIC ([9]; Staphylococcus aureus, read-out: Minimum inhibitory concentration (MIC), S. aureus (res), 31.25–500 µg/mL tested, 37 °C, 18–24 h): 31.2 µg/mL (≈ 97.9 µM); MIC ([10]; Candida albicans, MTCC3017, read-out: Minimum inhibitory concentration (MIC), C. albicans): 500 µg/mL (≈ 1570 µM); MIC (Cryptococcus neoformans [11]; Cryptococcus neoformans, read-out: Minimum inhibitory concentration (MIC), C. neoformans): 250 µg/mL (≈ 783 µM)
